Each structure is given as a SMILES string. The source made the active and inactive calls. The calls are words filed in the database; no cut-off is given here.

Assay [1] deals with Lewis lung carcinoma cell line. Briefly: Antitumor activity against mouse LLC cells implanted in C57BL/6 mouse assessed as tumor weight inhibition at 12 mg/kg, iv administered every 4 days measured 11 days after tumor implantation. Format: functional, organism-based.
In assay [2] the target is T1, Nucleotide-binding oligomerization domain-containing protein 1 (Homo sapiens) (UniProt Q9Y239).
T1 sequence (whole entry): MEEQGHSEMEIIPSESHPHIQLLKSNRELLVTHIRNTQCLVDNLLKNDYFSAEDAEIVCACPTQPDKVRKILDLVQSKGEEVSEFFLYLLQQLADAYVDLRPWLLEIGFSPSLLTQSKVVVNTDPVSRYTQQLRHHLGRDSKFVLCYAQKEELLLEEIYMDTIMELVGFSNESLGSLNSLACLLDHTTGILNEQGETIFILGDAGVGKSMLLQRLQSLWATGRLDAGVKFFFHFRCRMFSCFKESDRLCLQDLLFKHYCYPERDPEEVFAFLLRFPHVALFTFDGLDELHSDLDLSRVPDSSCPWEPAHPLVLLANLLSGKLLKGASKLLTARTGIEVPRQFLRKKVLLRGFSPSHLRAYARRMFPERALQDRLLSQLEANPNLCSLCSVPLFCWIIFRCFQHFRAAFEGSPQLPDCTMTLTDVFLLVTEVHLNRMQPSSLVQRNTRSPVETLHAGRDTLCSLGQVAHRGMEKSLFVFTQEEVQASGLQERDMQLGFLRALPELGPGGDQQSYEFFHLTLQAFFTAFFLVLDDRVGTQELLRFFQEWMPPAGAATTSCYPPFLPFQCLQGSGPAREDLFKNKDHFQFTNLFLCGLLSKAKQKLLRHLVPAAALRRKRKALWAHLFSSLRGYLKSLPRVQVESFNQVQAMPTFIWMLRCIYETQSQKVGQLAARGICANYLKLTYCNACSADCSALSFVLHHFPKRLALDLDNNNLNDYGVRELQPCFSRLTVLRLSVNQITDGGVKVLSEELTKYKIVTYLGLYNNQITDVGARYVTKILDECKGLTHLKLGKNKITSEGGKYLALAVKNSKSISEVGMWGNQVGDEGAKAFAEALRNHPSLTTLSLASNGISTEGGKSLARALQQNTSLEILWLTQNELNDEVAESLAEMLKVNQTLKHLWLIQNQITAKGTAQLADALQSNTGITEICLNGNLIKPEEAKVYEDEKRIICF
Kind of assay: Inhibition of NOD1 in human PBMC-derived macrophages assessed as reduction in C12-iE-DAP-stimulated IL6 mRNA expression at 1 uM preincubated for 1 hr followed by C12-iE-DAP stimulation for 90 mins by RT-qPCR analysis. A digest of the protocol: (§1)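 Human CD14+ monocytes from donor PBMC, differentiated 7 days with M-CSF 20 ng/mL to macrophages; 1.0 × 10^6 cells pretreated 1 h with compound (final 0.1% DMSO), then C12-iE-DAP 500 ng/mL or MDP 5 μg/mL for 90 min. IL-6/TNF-α mRNA by qRT-PCR, normalized to GAPDH; stimulated response set to 100%.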

In assay [3] the target is T1, Nucleotide-binding oligomerization domain-containing protein 1 (Homo sapiens). Briefly: Inhibition of NOD1 in human PBMC-derived macrophages assessed as reduction in C12-iE-DAP-stimulated TNFalpha mRNA expression at 1 uM preincubated for 1 hr followed by C12-iE-DAP stimulation for 90 mins by RT-qPCR analysis. A digest of the protocol: as §1

Consider `CC(=O)O[C@H]1C(=O)[C@@]2(C)[C@H]([C@H](OC(=O)c3ccccc3)[C@]3(O)C[C@H](OC(=O)[C@H](O)[C@@H](NC(=O)c4ccccc4)c4ccccc4)C(C)=C1C3(C)C)[C@]1(OC(C)=O)CO[C@@H]1C[C@@H]2O`, for which the TGI result in assay [1] was “inactive”.

For the molecule `Nc1nc2ccccc2n1S(=O)(=O)c1ccc(Cl)cc1`, the inhibition entry in assay [2] and in assay [3] was “Active” in each case.

Values taken from ChEMBL document CHEMBL4014339, “Discovery of 1,4-Benzodiazepine-2,5-dione (BZD) Derivatives as Dual Nucleotide Binding Oligomerization Domain Containing 1/2 (NOD1/NOD2) Antagonists Sensitizing Paclitaxel (PTX) To Suppress Lewis Lung Carcinoma (LLC) Growth in Vivo” (J Med Chem, 2017).
